An excerpt weighted towards active compounds, which were near 5.8% of everything screened.
Pf Dd2 growth = P. falciparum Dd2 growth inhibitors, primary screen, SYBR Green fluorescence, single dose replicates; 2.3% of 94,000 active; activity change, % at 10 µM; 72 h; active compounds read low; in the data active means activity change below about -80%
IDH1 R132H inh = inhibitors of IDH1 R132H reductase, primary screen, biochemical, plate reader, single point; inhibition, % at 10 µM; Isocitrate dehydrogenase [NADP] cytoplasmic (Homo sapiens), O75874; diaphorase/resazurin fluorescence, 60 min; 0.18% of 70,000 active; in the data active means inhibition above about 34%
T cruzi growth = T. cruzi intracellular proliferation inhibitors, primary screen, cell-based, beta-gal Tulahuen parasites, NIH3T3 host, luminescence; T. cruzi beta-gal in NIH3T3, GalScreen luminescence, 90 h; inhibition, % at 8.34 µM; 5.9% of 77,000 active; AID 624255, 2012;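 active means mean inhibition above about 93%, with at least 55% of replicates each passing it, limit read from the data, passing the limit was not always enough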
KDM4C inh = inhibitors of GASC-1 (KDM4C) histone demethylase, primary screen, biochemical, single concentration HTS; AID 720574, 2013; 0.15% of 96,000 active; inhibition, % at 12.5 µM; GST-KDM4C 2-372, H3K9me3 peptide, LANCE TR-FRET;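 active means mean replicate inhibition above about 25%, with at least 55% of replicates also reaching it, limit read from the data, passing the limit was not always enough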
Target sequence (Q9H3R0 2-372 limits assumed): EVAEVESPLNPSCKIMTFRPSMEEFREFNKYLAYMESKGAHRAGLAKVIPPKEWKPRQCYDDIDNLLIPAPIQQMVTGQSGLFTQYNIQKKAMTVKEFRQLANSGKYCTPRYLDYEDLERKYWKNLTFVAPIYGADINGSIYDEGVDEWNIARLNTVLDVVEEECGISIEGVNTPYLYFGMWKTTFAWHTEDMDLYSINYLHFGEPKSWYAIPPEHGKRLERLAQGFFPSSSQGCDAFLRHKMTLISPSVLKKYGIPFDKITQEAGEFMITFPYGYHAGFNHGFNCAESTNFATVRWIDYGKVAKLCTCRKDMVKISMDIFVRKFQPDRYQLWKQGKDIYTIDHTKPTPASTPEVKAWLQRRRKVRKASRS
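Material: N-terminal GST-fused human GASC-1 (KDM4C) fragment, residues 2-372. Input: 10 nM enzyme. Incubation: enzyme reaction 30 min, then detection 60 min, both room temperature. Doses: one test concentration per compound. Read-out basis: inhibition from TR-FRET ratio decrease. Detection: LANCE TR-FRET, excitation 340 nm, emissions 618 and 671 nm.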
Of the large screens only hits and unclear results are named; the others gave an inactive call; ! = repeats disagree.

Cc1ccc(S(=O)(=O)Nc2ccc3c(c2)C(=O)N([C@@H](C)CO)C[C@@H](C)[C@@H](CN(C)Cc2ccc(C(F)(F)F)cc2)OCCCC[C@H](C)O3)cc1	Pf Dd2 growth -81 (no result: T cruzi growth)
C[C@@H]1CCCCO[C@H](CN(C)C(=O)Nc2ccccc2)[C@H](C)CN([C@@H](C)CO)C(=O)c2cc(NS(=O)(=O)c3ccccc3)ccc2O1	Pf Dd2 growth -84 (no result: IDH1 R132H inh, T cruzi growth)
C[C@H]1CCCCO[C@H](CN(C)C(=O)Nc2ccc(C(F)(F)F)cc2)[C@@H](C)CN([C@@H](C)CO)C(=O)c2cc(NC(=O)Nc3ccc(F)cc3)ccc2O1	Pf Dd2 growth -80
COC(=O)c1ccc(NC(=O)CSc2nnnn2C2CC3CCC2C3)cc1 (stereo not given)	none (no result: Pf Dd2 growth, T cruzi growth, KDM4C inh)
Cc1ccc2nc(-c3cccnc3)cc(C(=O)Nc3ccc(CC(=O)O)cc3)c2c1	none (no result: Pf Dd2 growth, T cruzi growth, KDM4C inh)
C[C@H]1CN([C@@H](C)CO)C(=O)c2c(c3ccccc3n2C)-c2ccccc2CO[C@@H]1CN(C)Cc1ccc(-c2ccccc2)cc1	Pf Dd2 growth -92 (no result: IDH1 R132H inh, T cruzi growth)
COc1cccc(S(=O)(=O)N[C@H]2CC[C@@H](CCNC(=O)Cc3ccncc3)O[C@@H]2CO)c1	none
COc1ccccc1NC(=O)c1ccccc1NC(=O)COc1ccccc1C	none (no result: Pf Dd2 growth, T cruzi growth, KDM4C inh)
COc1ccc(S(=O)(=O)Nc2ccc3c(c2)C(=O)N([C@@H](C)CO)C[C@@H](C)[C@H](CN(C)C(=O)Nc2ccccc2)OCCCC[C@@H](C)O3)cc1	T cruzi growth 111 (no result: IDH1 R132H inh)
O=C1/C(=C/c2cn[nH]c2-c2ccc(F)cc2)CS/C1=C\c1cn[nH]c1-c1ccc(F)cc1	none (no result: Pf Dd2 growth, T cruzi growth, KDM4C inh)
COc1ccccc1NC(=O)C1CCCN(S(=O)(=O)c2cc(Cl)ccc2Cl)C1 (stereo not given)	none (no result: Pf Dd2 growth, T cruzi growth, KDM4C inh)
COc1ccc(C#Cc2ccc3c(c2)O[C@@H](CN(C)S(=O)(=O)c2ccccc2F)[C@@H](C)CN([C@H](C)CO)S3(=O)=O)cc1	Pf Dd2 growth -88 (no result: T cruzi growth)
COc1ccc2c3c([nH]c2c1)[C@H](CO)N(S(=O)(=O)c1ccc(C)cc1)CC31CN(Cc2ccccc2)C1	Pf Dd2 growth -87 (no result: IDH1 R132H inh, T cruzi growth)
O=C(Nc1ccc(F)cc1)N1C[C@@H]2[C@H](c3ccccc31)[C@@H](CO)N2Cc1ccccc1Cl	none (no result: IDH1 R132H inh)
C[C@@H]1CCCCO[C@@H](CN(C)C(=O)Nc2ccc(F)cc2)[C@@H](C)CN([C@@H](C)CO)C(=O)c2cc(NC(=O)Nc3ccc(C(F)(F)F)cc3)ccc2O1	Pf Dd2 growth -88 (no result: T cruzi growth)
CC(C)CC#Cc1ccc2c(c1)O[C@H](CN(C)CC1CCOCC1)[C@@H](C)CN([C@H](C)CO)S2(=O)=O	none
Cc1ccc(S(=O)(=O)NC(C)C(=O)Nc2cc(C(F)(F)F)ccc2Cl)cc1 (stereo not given)	none (no result: Pf Dd2 growth, T cruzi growth, KDM4C inh)
C[C@@H]1CN([C@H](C)CO)C(=O)c2cc(NC(=O)CCC(F)(F)F)ccc2O[C@H]1CN(C)C(=O)NC1CCCCC1	Pf Dd2 growth -87
COc1ccc2c3c(n(C)c2c1)[C@H](CO)N(Cc1ccc2c(c1)OCO2)CC31CN(C(=O)c2ccc3c(c2)OCO3)C1	Pf Dd2 growth -88 (no result: IDH1 R132H inh, T cruzi growth)
COc1ccc(NC(=O)N(C)C[C@@H]2OCCCC[C@H](C)Oc3ccc(NC(=O)Nc4ccc(C(F)(F)F)cc4)cc3C(=O)N([C@@H](C)CO)C[C@@H]2C)cc1	T cruzi growth 120
N#Cc1c(NC(=O)COc2ccc(C(=O)Nc3cc(Cl)ccc3Cl)cc2)sc2c1CCC2	none (no result: Pf Dd2 growth, T cruzi growth, KDM4C inh)
Cc1c(/C=C2\SC(=Nc3ccccc3)N(C3CCCC3)C2=O)c2ccccc2n1CC(N)=O	none (no result: Pf Dd2 growth, T cruzi growth, KDM4C inh)
Cc1ccc(S(=O)(=O)Nc2ccc3c(c2)C(=O)N([C@@H](C)CO)C[C@@H](C)[C@@H](CN(C)C(=O)Nc2ccc(C(F)(F)F)cc2)OCCCC[C@H](C)O3)cc1	Pf Dd2 growth -82 (no result: IDH1 R132H inh)
C[C@@H]1CN([C@@H](C)CO)C(=O)c2c(c3ccccc3n2C)-c2ccccc2CO[C@H]1CN(C)C(=O)Nc1cccc(Cl)c1Cl	Pf Dd2 growth -94 (no result: IDH1 R132H inh, T cruzi growth)
C[C@@H]1CN([C@@H](C)CO)C(=O)c2c(c3ccccc3n2C)-c2ccccc2CO[C@@H]1CN(C)S(=O)(=O)c1ccsc1	none
C[C@@H]1CN([C@@H](C)CO)C(=O)c2cc(NC(=O)Nc3ccc(C(F)(F)F)cc3)ccc2O[C@@H](C)CCCCO[C@@H]1CN(C)CC1CCCCC1	T cruzi growth 100
COc1ccc(C#Cc2ccc3c(c2)[C@@H]2[C@@H](CCN2C(=O)C2CCCC2)[C@H](CO)N3)cc1	Pf Dd2 growth -84 (no result: IDH1 R132H inh, T cruzi growth)
C[C@H](CO)N1C[C@H](C)[C@@H](CN(C)Cc2ccc3c(c2)OCO3)Oc2ncc(/C=C/c3ccccc3)cc2C1=O	none
N#Cc1ccccc1CSc1nnc(Cc2cccc3ccccc23)n1-c1ccccc1	none (no result: Pf Dd2 growth, T cruzi growth, KDM4C inh)
O=C(NCC[C@H]1CC[C@H](NC(=O)c2ccncc2)[C@H](CO)O1)Nc1ccc(Cl)cc1	none
O=C(CSc1n[nH]c(-c2ccccc2)n1)Nc1cccc(C(F)(F)F)c1	none (no result: Pf Dd2 growth, T cruzi growth, KDM4C inh)
Cc1noc(C)c1S(=O)(=O)N(C)C[C@@H]1OCCCC[C@@H](C)Oc2ccc(NC(=O)Nc3ccc(C(F)(F)F)cc3)cc2C(=O)N([C@H](C)CO)C[C@H]1C	Pf Dd2 growth -92 (no result: IDH1 R132H inh)
C[C@@H]1CCCCO[C@H](CN(C)C(=O)Nc2ccc(C(F)(F)F)cc2)[C@H](C)CN([C@@H](C)CO)C(=O)c2cc(NC(=O)C3CCCCC3)ccc2O1	Pf Dd2 growth -83 (no result: IDH1 R132H inh)
Cc1ccc(-c2ccc(C3[C@@H]4CN(C(=O)Nc5ccc(C(F)(F)F)cc5)C[C@H]3N4)cc2)cc1 (stereo not given in full)	Pf Dd2 growth -85 (no result: IDH1 R132H inh, T cruzi growth)
C[C@H](CO)N1C[C@H](C)[C@@H](CN(C)C(=O)Nc2ccccc2)OCCCC[C@H](C)Oc2ccc(NS(=O)(=O)c3ccc(Cl)cc3)cc2C1=O	none (no result: IDH1 R132H inh)
COc1ccc(S(=O)(=O)N(C)C[C@H]2Oc3cc(C#CC4CCCCC4)ccc3S(=O)(=O)N([C@H](C)CO)C[C@@H]2C)cc1	Pf Dd2 growth -85 (no result: IDH1 R132H inh)
COc1cccc(-c2ccc3c(c2)O[C@@H](CN(C)Cc2ccncc2)[C@@H](C)CN([C@H](C)CO)S3(=O)=O)c1	KDM4C inh 42 (no result: T cruzi growth)
COc1ccc(C2C(C(=O)c3ccco3)C(=O)C(=O)N2CCN(C)C)cc1OC (stereo not given)	none (no result: Pf Dd2 growth, T cruzi growth, KDM4C inh)
COc1ccc2c3c(n(C)c2c1)[C@H](CO)N(Cc1ccncc1)CC31CCN(C(=O)Cc2ccncc2)CC1	Pf Dd2 growth -87 (no result: IDH1 R132H inh, T cruzi growth)
c1ccc2c(c1)OCC(c1nn3c(Cn4cnc5ccccc54)nnc3s1)O2 (stereo not given)	none (no result: Pf Dd2 growth, T cruzi growth, KDM4C inh)
C/C=C/c1ccc2c(c1)O[C@@H](CN(C)Cc1ccccc1F)[C@@H](C)CN([C@@H](C)CO)S2(=O)=O	none
O=C(CSc1nc2c(c(C(F)(F)F)n1)CCCC2)Nc1cccc(Cl)c1Cl	none (no result: Pf Dd2 growth, T cruzi growth, KDM4C inh)

From PubChem
